Measurements published in ChEMBL document CHEMBL4393701, “Appendix A. dithioloquinolinethiones as new potential multitargeted antibacterial and antifungal agents: Synthesis, biological evaluation and molecular docking studies” (2019).
In brackets after ≈: the same amount, converted by molar mass.

How the values were obtained:
[1] = test system: Aspergillus fumigatus; assay: Antifungal activity against Aspergillus fumigatus ATCC 1022 after 72 hrs by microdilution technique; assay type: functional; details: ATCC 1022, 72 h
Summary of the method: (§1)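 Spores were washed off malt agar with 0.85% saline containing 0.1% Tween 80 and adjusted to about 1.0×10^5 per well. Compounds in 5% DMSO were serially diluted (0.001-1.0 mg/ml) in malt broth with inoculum. Plates were shaken at 160 rpm for 72 h at 28 °C. MIC is the lowest concentration without visible growth under a binocular microscope. Three independent experiments in duplicate.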

[2] = test system: Aspergillus fumigatus; assay: Fungicidal activity against Aspergillus fumigatus ATCC 1022 incubated for 72 hrs followed by sub-culturing on broth malt medium and measured after 72 hrs; assay type: functional; details: ATCC 1022, 72 h
Summary of the method: (§2)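 After 72 h exposure in malt broth, 2 µL from test wells was subcultured into wells holding 100 µL broth and incubated a further 72 h at 28 °C. MFC is the lowest concentration with no visible growth, taken as 99.5% kill of the original inoculum. Three independent experiments in duplicate.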

[3] = test system: Aspergillus versicolor; assay: Antifungal activity against Aspergillus versicolor ATCC 11730 after 72 hrs by microdilution method; assay type: functional; details: ATCC 11730, 72 h; summary of the method: as §1
[4] = test system: Aspergillus versicolor; assay: Fungicidal activity against Aspergillus versicolor ATCC 11730 incubated for 72 hrs followed by sub-culturing on broth malt medium and measured after 72 hrs; assay type: functional; details: ATCC 11730, 72 h; summary of the method: as §2
[5] = test system: Aspergillus ochraceus; assay: Antifungal activity against Aspergillus ochraceus ATCC 12066 after 72 hrs by microdilution technique; assay type: functional; details: ATCC 12066, 72 h; summary of the method: as §1
[6] = test system: Aspergillus ochraceus; assay: Fungicidal activity against Aspergillus ochraceus ATCC 12066 incubated for 72 hrs followed by sub-culturing on broth malt medium and measured after 72 hrs; assay type: functional; details: ATCC 12066, 72 h; summary of the method: as §2
[7] = test system: Aspergillus niger; assay: Antifungal activity against Aspergillus niger ATCC 6275 after 72 hrs by microdilution technique; assay type: functional; details: ATCC 6275, 72 h; summary of the method: as §1
[8] = test system: Aspergillus niger; assay: Fungicidal activity against Aspergillus niger ATCC 6275 incubated for 72 hrs followed by sub-culturing on broth malt medium and measured after 72 hrs; assay type: functional; details: ATCC 6275, 72 h; summary of the method: as §2
[9] = test system: Trichoderma viride; assay: Antifungal activity against Trichoderma viride IAM 5061 after 72 hrs by microdilution technique; assay type: functional; details: IAM 5061, 72 h; summary of the method: as §1
[10] = test system: Trichoderma viride; assay: Fungicidal activity against Trichoderma viride IAM 5061 incubated for 72 hrs followed by sub-culturing on broth malt medium and measured after 72 hrs; assay type: functional; details: IAM 5061, 72 h; summary of the method: as §2
[11] = test system: Penicillium ochrochloron; assay: Antifungal activity against Penicillium ochrochloron ATCC 9112 after 72 hrs by microdilution technique; assay type: functional; details: ATCC 9112, 72 h; summary of the method: as §1
[12] = test system: Penicillium ochrochloron; assay: Fungicidal activity against Penicillium ochrochloron ATCC 9112 incubated for 72 hrs followed by sub-culturing on broth malt medium and measured after 72 hrs; assay type: functional; details: ATCC 9112, 72 h; summary of the method: as §2
[13] = Antifungal activity against Penicillium funiculosum ATCC 36839 after 72 hrs by microdilution technique; assay type: functional; details: Talaromyces pinophilus, ATCC 36839, 72 h; summary of the method: as §1
[14] = Fungicidal activity against Penicillium funiculosum ATCC 36839 incubated for 72 hrs followed by sub-culturing on broth malt medium and measured after 72 hrs; assay type: functional; details: Talaromyces pinophilus, ATCC 36839, 72 h; summary of the method: as §2
[15] = test system: Penicillium cyclopium; assay: Antifungal activity against Penicillium verrucosum var. cyclopium food isolate after 72 hrs by microdilution technique; assay type: functional; summary of the method: as §1
[16] = test system: Penicillium cyclopium; assay: Fungicidal activity against Penicillium verrucosum var. cyclopium food isolate incubated for 72 hrs followed by sub-culturing on broth malt medium and measured after 72 hrs; assay type: functional; summary of the method: as §2
[17] = test system: Bacillus cereus; assay: Antibacterial activity against Bacillus cereus clinical isolate after 24 hrs by iodonitrotetrazolium chloride dye based microdilution assay; assay type: functional
Summary of the method: (§3)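 Fresh overnight cultures adjusted spectrophotometrically to 1×10^5 CFU/mL, giving 1.0×10^4 CFU per well in tryptic soy broth. Compounds were dissolved in 5% DMSO and tested at 0.001-1.0 mg/ml by serial dilution; 5% DMSO was the negative control. After 24 h at 37 °C, 0.2 mg/mL INT solution was added for 30 min at 37 °C and OD read at 655 nm. MIC is the lowest concentration giving significant growth inhibition versus the positive control. Duplicates, repeated three times.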

[18] = test system: Bacillus cereus; assay: Bactericidal activity against Bacillus cereus clinical isolate incubated for 24 hrs followed by re-plating on tryptic soy broth; assay type: functional
Summary of the method: (§4)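 Bacteria were grown in tryptic soy broth, 1.0×10^4 CFU per well, with compounds in 5% DMSO at 0.001-1.0 mg/ml for 24 h at 37 °C. Then 10 µL was subcultured into fresh TSB. MBC is the lowest concentration showing no growth after subculture, taken as 99.5% kill of the original inoculum. Duplicates, repeated three times.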

[19] = test system: Micrococcus flavus; assay: Antibacterial activity against Micrococcus flavus ATCC 10240 after 24 hrs by iodonitrotetrazolium chloride dye based microdilution method; assay type: functional; details: ATCC 10240, 24 h; summary of the method: as §3
[20] = test system: Micrococcus flavus; assay: Bactericidal activity against Micrococcus flavus ATCC 10240 incubated for 24 hrs followed by re-plating on tryptic soy broth; assay type: functional; details: ATCC 10240, 24 h; summary of the method: as §4
[21] = test system: Staphylococcus aureus; assay: Antibacterial activity against Staphylococcus aureus ATCC 6538 after 24 hrs by iodonitrotetrazolium chloride dye based microdilution method; assay type: functional; details: ATCC 6538, 24 h; summary of the method: as §3
[22] = test system: Staphylococcus aureus; assay: Bactericidal activity against Staphylococcus aureus ATCC 6538 incubated for 24 hrs followed by re-plating on tryptic soy broth; assay type: functional; details: ATCC 6538, 24 h; summary of the method: as §4
[23] = test system: Listeria monocytogenes; assay: Antibacterial activity against Listeria monocytogenes NCTC 7973 after 24 hrs by iodonitrotetrazolium chloride dye based microdilution method; assay type: functional; details: NCTC 7973, 24 h; summary of the method: as §3
[24] = test system: Listeria monocytogenes; assay: Bactericidal activity against Listeria monocytogenes NCTC 7973 incubated for 24 hrs followed by re-plating on tryptic soy broth; assay type: functional; details: NCTC 7973, 24 h; summary of the method: as §4
[25] = test system: Enterobacter cloacae; assay: Antibacterial activity against Enterobacter cloacae clinical isolate after 24 hrs by iodonitrotetrazolium chloride dye based microdilution method; assay type: functional; summary of the method: as §3
[26] = test system: Enterobacter cloacae; assay: Bactericidal activity against Enterobacter cloacae incubated for 24 hrs followed by re-plating on tryptic soy broth; assay type: functional; summary of the method: as §4
[27] = test system: Pseudomonas aeruginosa; assay: Antibacterial activity against Pseudomonas aeruginosa ATCC 27853 after 24 hrs by iodonitrotetrazolium chloride dye based microdilution method; assay type: functional; details: ATCC 27853, 24 h; summary of the method: as §3
[28] = test system: Pseudomonas aeruginosa; assay: Bactericidal activity against Pseudomonas aeruginosa ATCC 27853 incubated for 24 hrs followed by re-plating on tryptic soy broth; assay type: functional; details: ATCC 27853, 24 h; summary of the method: as §4
[29] = test system: Salmonella typhimurium; assay: Antibacterial activity against Salmonella typhimurium ATCC 13311 after 24 hrs by iodonitrotetrazolium chloride dye based microdilution method; assay type: functional, Salmonella enterica subsp. enterica serovar Typhimurium; details: Salmonella enterica, ATCC 13311, 24 h; summary of the method: as §3
[30] = test system: Salmonella typhimurium; assay: Bactericidal activity against Salmonella typhimurium ATCC 13311 incubated for 24 hrs followed by re-plating on tryptic soy broth; assay type: functional, Salmonella enterica subsp. enterica serovar Typhimurium; details: Salmonella enterica, ATCC 13311, 24 h; summary of the method: as §4
[31] = test system: Escherichia coli; assay: Antibacterial activity against Escherichia coli ATCC 35210 after 24 hrs by iodonitrotetrazolium chloride dye based microdilution method; assay type: functional; details: ATCC 35210, 24 h; summary of the method: as §3
[32] = test system: Escherichia coli; assay: Bactericidal activity against Escherichia coli ATCC 35210 incubated for 24 hrs followed by re-plating on tryptic soy broth; assay type: functional; details: ATCC 35210, 24 h; summary of the method: as §4

Structure (SMILES)	MIC [1]	MFC [2]	MIC [3]	MFC [4]	MIC [5]	MFC [6]	MIC [7]	MFC [8]	MIC [9]	MFC [10]	MIC [11]	MFC [12]	MIC [13]	MFC [14]	MIC [15]	MFC [16]	MIC [17]	MBC [18]	MIC [19]	MBC [20]	other results
CC(=O)N1CCN(c2ccc(OCC3COC(Cn4ccnc4)(c4ccc(Cl)cc4Cl)O3)cc2)CC1 (centres undefined) [KETOCONAZOLE]	38 ×10⁻² mM	95 ×10⁻² mM	285 ×10⁻² mM	380 ×10⁻² mM	38 ×10⁻² mM	95 ×10⁻² mM	38 ×10⁻² mM	95 ×10⁻² mM	475 ×10⁻² mM	570 ×10⁻² mM	38 ×10⁻² mM	95 ×10⁻² mM	380 ×10⁻² mM	380 ×10⁻² mM	38 ×10⁻² mM	57 ×10⁻² mM					
Cc1ccc2c(c1)-c1c(ssc1=S)C(C)(C)N2C(=O)c1cccnc1	7.8 ×10⁻² mM	15.6 ×10⁻² mM	7.8 ×10⁻² mM	15.6 ×10⁻² mM	14.6 ×10⁻² mM	31.2 ×10⁻² mM	1.56 ×10⁻² mM	7.8 ×10⁻² mM	1.04 ×10⁻² mM	2.08 ×10⁻² mM	7.8 ×10⁻² mM	15.6 ×10⁻² mM	15.6 ×10⁻² mM	31.2 ×10⁻² mM	7.8 ×10⁻² mM	15.6 ×10⁻² mM	12.1 µM (≈ 4.65 µg/mL)	0.6 µM (≈ 0.231 µg/mL)	12.1 µM (≈ 4.65 µg/mL)	0.6 µM (≈ 0.231 µg/mL)	MIC [21]: 0.3 µM (≈ 0.115 µg/mL); MBC [22]: 0.6 µM (≈ 0.231 µg/mL); MIC [23]: 0.3 µM (≈ 0.115 µg/mL); MBC [24]: 0.6 µM (≈ 0.231 µg/mL); MIC [25]: 0.3 µM (≈ 0.115 µg/mL); MBC [26]: 0.6 µM (≈ 0.231 µg/mL); MIC [27]: 0.3 µM (≈ 0.115 µg/mL); MBC [28]: 0.6 µM (≈ 0.231 µg/mL); MIC [29]: 0.3 µM (≈ 0.115 µg/mL); MBC [30]: 0.6 µM (≈ 0.231 µg/mL); MIC [31]: 12.1 µM (≈ 4.65 µg/mL); MBC [32]: 0.6 µM (≈ 0.231 µg/mL)
CN[C@@H]1[C@H](O[C@H]2[C@H](O[C@H]3[C@H](O)[C@@H](O)[C@H](N=C(N)N)[C@@H](O)[C@@H]3N=C(N)N)O[C@@H](C)[C@]2(O)C=O)O[C@@H](CO)[C@H](O)[C@H]1O [STREPTOMYCIN]																	43 µM (≈ 25 µg/mL)	86 µM (≈ 50 µg/mL)	86 µM (≈ 50 µg/mL)	172 µM (≈ 100 µg/mL)	MIC [21]: 172 µM (≈ 100 µg/mL); MBC [22]: 344 µM (≈ 200 µg/mL); MIC [23]: 258 µM (≈ 150 µg/mL); MBC [24]: 516 µM (≈ 300 µg/mL); MIC [25]: 270 µM (≈ 157 µg/mL); MBC [26]: 344 µM (≈ 200 µg/mL); MIC [27]: 172 µM (≈ 100 µg/mL); MBC [28]: 344 µM (≈ 200 µg/mL); MIC [29]: 43 µM (≈ 25 µg/mL); MBC [30]: 86 µM (≈ 50 µg/mL); MIC [31]: 270 µM (≈ 157 µg/mL); MBC [32]: 344 µM (≈ 200 µg/mL)
